Source: PubChem BioAssay (several laboratories)
MT stabilizer: microtubule stabilizers in HeLa cells, primary screen, imaging, high-content imaging | HeLa tubulin immunostaining HCS, 24 h; share of cells brighter than vehicle mean+2SD | % tubulin-high responders, % at 10 µM | actives 0.83% (n = 200,000) | AID 2205, 2009;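 active = plate Z-score above 3 for both tubulin-high and condensed-nucleus cell shares, with cell loss under 80%, at 10 µM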;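 note: anti alpha tubulin signal scored within the nucleus-defined area of each cell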
CHOP inh: inhibitors of CHOP promoter induction, primary screen, cell-based, unfolded protein response, luciferase reporter | CHO-K1 CHOP-promoter luciferase, tunicamycin-induced, 15-18 h | inhibition, % at 10 µM | actives 3.8% (n = 220,000) | AID 2732, 2010;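 active = compounds that reduced the stress-induced luciferase reporter signal by more than about 70% of percent inhibition, limit read from the data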;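 note: 0% = tunicamycin plus vehicle and 100% = wells without tunicamycin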
bCat nuc transl: modulators of beta-catenin nuclear translocation, primary screen, imaging, HeLa cells, immunofluorescence, high-content; nuclear translocation activity, % at 5 µM; actives 0.3% (n = 190,000); AID 1665, 2009;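 active = nuclear translocation activity above 50% at 5 µM, with a well cell count of 50 or more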;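 note: per-cell ratio of nuclear to cytoplasmic median beta-catenin stain intensity; plate controls were DMSO negative control for no effect and GSK-3 inhibitor IX positive control for full effect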
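Read-out: Nuclear/cytoplasmic beta-catenin signal ratio, % activation | Assay system: Human HeLa cell line | Times: 24 h compound exposure at 37°C, 5% CO2 | Signal: Fluorescence imaging of beta-catenin antibody stain plus DAPI | Dosing: 5 µM primary, 0.02–20 µM confirmation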
Dynein cargo inh: inhibitors of GR-EGFP nuclear translocation, primary screen, dynein cargo transport inhibitor project, imaging, high-content, 3617.4 mouse cells | test concentration mostly 20 µM; stimulated with dexamethasone, 1 µM; active compounds read low | z-score, hits read low | actives 0.47% (n = 220,000);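 active = plate z-score of nuclear minus cytoplasmic receptor signal below a set negative limit, without overly bright fluorescence or cell loss, cut at about -3.5 in these data, passing the limit was not always enough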;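 note: z-score of nuclear minus cytoplasmic ring GR-EGFP intensity difference per well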
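Buffer or medium: tet-free, stripped-serum medium; Also added: dexamethasone, 1.0 µM final; Technique: high-content fluorescence imaging after fixation; Times: 48 h induction, 1 h compound, 30 min dex at 37 °C; Read-out: per-cell GR-EGFP intensity, nucleus versus surrounding cytoplasmic ring, well-averaged.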
Autophagy mod: autophagy modulators in MEF cells, primary screen, imaging, high-content, MEF GFP-LC3; calls only at 10 µM (by protocol); actives 0.98% (n = 190,000); MEF GFP-LC3 puncta imaging; test concentration mostly 10 µM;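 active = percentage of spot-positive cells more than 3 SD above its plate mean, without a fluorescence outlier flag or 80% toxicity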;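 note: spot-positive cell cutoff set from DMSO-treated cells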
Lmaj promast: Leishmania major promastigote growth inhibition, primary screen; Leishmania major promastigotes, resazurin fluorescence viability; inhibition, % at 10 µM; actives 9% (n = 200,000); in the data active = inhibition above about 50%;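 note: promastigotes grown with compound for 44 hours at 28 °C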
An asterisk follows results filed as active; i = inactive; nt = no result given; + = active, no number. This is a sample that favours compounds with a hit; in the whole collection about 12% have one here.

SMILES | MT stabilizer | CHOP inh | bCat nuc transl | Dynein cargo inh | Autophagy mod | Lmaj promast
CC(C)(Oc1ccc(Cl)cc1)C(=O)OCn1nnc2ccccc2c1=O | 3.0 | 78.2* | -1.1 | -1.7 | i | -7.9
Oc1c(C=NCc2ccc(F)cc2)[nH]c2ccc(Br)c(Cl)c12 | 1.4 | 54.9 | 7.5 | -3.1 | + | 27.5
COc1ccc(CCNc2nc3ccccc3n3nnnc23)cc1OC | 7.7 | 52.0 | nt | 0.386 | i | -1.1
COc1cccc(/C=N/Nc2nnc3c(n2)[nH]c2ccccc23)c1OC | nt | -17.8 | -0.9 | -1.06 | nt | nt
CN(C)C(=O)CSc1nnc(Cc2ccc([N+](=O)[O-])cc2)o1 | 1.4 | -3.2 | 0.7 | -0.501 | i | -0.6
Cc1cc(-c2nnc(SCC(=O)Nc3nccs3)o2)no1 | nt | 9.4 | 0.4 | -0.751 | nt | nt
CCCCNC(=O)CSc1nc2ccsc2c(=O)n1C1CCN(C(=O)OCC)CC1 | 3.8 | -9.0 | -5.6 | -0.41 | i | 87.4*
CCc1ccc2nc3sc(C(=O)O)cc3cc2c1 | 2.6 | -38.7 | -0.7 | -0.565 | i | -5.0
CCCCOC(=O)c1ccc(NC(=O)/C=C/c2cccs2)cc1 | 2.2 | 74.8* | -1.3 | 0.0525 | i | -6.7
NS(=O)(=O)c1ccc(CNC(=S)Nc2ccc(F)c(Cl)c2)cc1 | 2.3 | 16.0 | 0.4 | 0.0751 | i | 18.1
COc1ccc(NC(=O)/C=C/c2ccc(OC)c(OC)c2)cn1 | 1.8 | -13.8 | 2.3 | 1.28 | i | -1.4
COc1cc(F)ccc1S(=O)(=O)N1CCN(C23CC4CC(CC(C4)C2)C3)CC1 | 3.1 | 1.7 | nt | 0.206 | i | 1.2
O=C(/C=C/c1ccc([N+](=O)[O-])cc1)Nc1ncc([N+](=O)[O-])s1 | 4.6 | 94.2* | 1.1 | -0.996 | i | 83.1*
Cc1cccc(S(=O)(=O)Nc2ccc(-c3nc4ccc(C)cc4s3)cc2)c1 | 2.9 | -6.3 | 0.5 | -0.522 | i | -4.6
Cc1cc(C)n(-c2nc3c(c(=O)[nH]c(=O)n3C)n2CC(O)COc2ccccc2)n1 (stereo unspecified) | 3.9 | 33.1 | -0.4 | -0.22 | i | -0.3
COc1cccc(NC(=O)Cc2ccccc2)c1 | 4.4 | -6.7 | 2.1 | 0.81 | i | -0.3
c1ccc(CNc2nc(-c3cccs3)nc3ccccc23)nc1 | 3.4 | 0.2 | 0.0 | 0.257 | i | 78.3*
CC(C)CC(CO)N1CCN(C(=O)c2cccc(C(F)(F)F)c2)CCC1=O (stereo unspecified) | 2.7 | 15.9 | nt | 0.115 | i | -6.6
CC(C)NCCOCCSc1ccc(Cl)cc1 | 2.1 | -17.4 | 1.3 | -0.371 | i | 90.0*
CCOC(=O)c1ccc(NC(=O)Nc2ccc(F)cc2)cc1 | 1.6 | 46.6 | nt | -0.0327 | i | 96.0*
CC(=O)c1cc(CN2CCN(Cc3ccc(C)cc3)C(CCO)C2)cs1 (stereo unspecified) | 5.5 | 13.4 | -0.5 | -0.595 | i | 73.2*
O=C1CC(N2CCN(C(c3ccccc3)c3ccccc3)CC2)C(=O)N1Cc1ccc(N2CCCC2=O)cc1 (stereo unspecified) | 3.6 | 14.3 | 1.0 | -0.559 | i | 97.9*
CN(C)c1ccc(/C=N\Nc2nc(-c3ccccc3)cc(=O)[nH]2)cc1 | 2.3 | 88.9* | 3.1 | 0.845 | i | 1.7
CN(C)CCOCCSc1ccc(Cl)cc1 | 1.8 | 3.4 | 1.2 | -0.342 | i | 97.5*
O=[N+]([O-])c1cccc(-n2nnnc2CN2CCCC2)c1 | 3.4 | -18.6 | -2.0 | 0.774 | i | -1.7
SMILES | MT stabilizer | CHOP inh | bCat nuc transl | Dynein cargo inh | Autophagy mod | Lmaj promast
Cc1cc(C)n(-c2ccc(C(=O)OCC(=O)NCc3ccc(F)cc3)cc2)n1 | 5.3 | 7.8 | -0.3 | -0.463 | i | -4.6
C=CCNS(=O)(=O)c1cccc(C(C)=O)c1 | 2.0 | 51.2 | -0.2 | -0.592 | i | 54.0*
COc1ccc(/C(N)=N/OC(=O)CCCN2C(=O)c3ccccc3C2=O)cc1OC | 3.2 | 12.9 | -4.8 | -0.157 | i | -7.0
O=C(O)CC(=O)Nc1ccccc1 | 1.8 | 24.4 | -6.4 | 0.51 | i | -7.1
CC(C)(C)n1nnnc1C(c1cccnc1)N1CCN(c2cccc(C(F)(F)F)c2)CC1 (stereo unspecified) | 3.1 | 42.0 | -1.0 | -0.305 | i | 94.8*
COC(=O)c1ccc(Oc2nc(C)cc(Oc3ccccc3)n2)cc1 | 3.5 | 42.4 | -2.2 | -0.236 | i | 95.3*
Nc1nnc(CC(=O)N/N=C\c2ccc(-c3cccc(Cl)c3)o2)s1 | nt | -1.7 | -0.8 | 0.479 | nt | nt
Cc1ccc([N+](=O)[O-])c(OCCN2C(=O)NC(C)(C)C2=O)c1 | 3.9 | 10.6 | 1.2 | -0.666 | i | -4.9
CO/N=C/C(=N\Nc1ccc(C)cc1)C(=O)c1ccc(OC)cc1 | 53.0* | nt | nt | 0.136 | + | 8.3
COc1ccc(CNC(=O)c2nnn(-c3cccc(C(F)(F)F)c3)c2N)cc1 | 2.1 | 9.2 | nt | -0.426 | i | 1.6
O=C(CN1C(=O)c2ccccc2C1=O)Nc1ccccc1C(=O)N1CCCC1 | 3.5 | -12.2 | -0.1 | -0.666 | i | -8.7
Cc1nc2ccccc2c(=O)n1/N=C/c1cn(-c2ccccc2)nc1-c1cccs1 | 4.5 | -18.5 | -7.8 | 0.553 | i | 56.4*
COc1ccc2nc(C)cc(SCC(=O)N/N=C/c3ccc(O)cc3O)c2c1 | 6.0 | 62.8 | 7.5 | 1.24 | i | 97.9*
O=C1OC(N2CCN(C/C=C/c3ccccc3)CC2)c2ccccc21 (stereo unspecified) | 2.5 | 7.5 | -3.6 | 0.48 | i | 55.8*
CC1CCN(S(=O)(=O)c2ccc(NC(=O)N3c4ccccc4Sc4ccccc43)cc2)CC1 | 2.7 | 18.5 | -0.3 | 0.151 | i | 60.8*
c1cc2c(cc1OCCNC1CCCC1)CCC2 | 4.3 | 5.8 | -2.2 | 0.738 | i | 75.6*
CCc1cccc2c(C(=O)CSc3nncn3-c3ccc(OC)cc3)c[nH]c12 | 2.0 | 13.8 | nt | -0.0516 | i | 53.1*
CSCc1nnc(NC(=O)c2ccc(S(=O)(=O)N(CC(C)C)CC(C)C)cc2)o1 | 3.1 | nt | 5.0 | 0.845 | i | 79.0*
N#CCn1c(CCl)nc2ccccc2c1=O | 2.9 | -27.0 | -1.3 | -2.78 | i | 83.7*
CNC(=O)NNC(=O)c1nc(-c2ccccc2)c(C)o1 | nt | -12.1 | 1.0 | 1.1 | nt | nt
COc1ccc(N(CCCN2C(=O)c3cccc4cccc(c34)C2=O)C(=O)c2cccc(OC)c2)cc1 | 3.5 | -2.5 | -0.4 | -0.491 | i | 48.1
COc1cc(C2NC(=O)CS2)cc(OC)c1OC (stereo unspecified) | 1.4 | 17.7 | -2.4 | -0.09 | i | 86.4*
